Source: ChEMBL document CHEMBL2057102, “Aminothienopyridazine inhibitors of tau aggregation: evaluation of structure-activity relationship leads to selection of candidates with desirable in vivo properties” (Bioorg Med Chem, 2012)
pIC50: −log10 of the molar value.

Columns and labels:
[1] = Inhibition of heparin-induced alexa red-labelled tau K18PL mutant aggregation after 6 hrs by thioflavin-T fluorescence assay; set-up: species or system Homo sapiens
Procedure, shortened: (§1)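 Heparin-induced fibrillization of tau K18 fragment (residues 244–369) carrying P301L, with tau at 20 μM in sodium acetate buffer. Fibril formation was read by thioflavin-T fluorescence. IC50 came from sigmoidal fitting of concentration-response data, each concentration in triplicate. Values are from a single fit, or the mean of 2 or more analyses where marked.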

Homo sapiens [2] = species: Homo sapiens; test: Inhibition of heparin-induced tau K18PL mutant aggregation assessed as soluble tau fragment level at 50 uM after 5 days by SDS-PAGE analysis
Procedure, shortened: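 Secondary centrifugation assay. Heparin-induced K18 P301L tau fibrillization mixtures with compound at 50 μM were centrifuged. Soluble and insoluble fractions were analysed by SDS-PAGE to give the percentage of tau remaining soluble.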

Homo sapiens [3] = species: Homo sapiens; test: Inhibition of heparin-induced alexa red-labelled tau K18PL mutant aggregation after 6 hrs by thioflavin-T fluorescence assay relative to control; procedure, shortened: as §1
Mus musculus = test: Ratio of drug level in brain to plasma in B6C3F1 mouse at 5 mg/kg, ip after 1 hr
Brain [4] = test: Fraction unbound in mouse brain homogenate at 1 uM after 5 hrs by equilibrium dialysis; format: ADME, tissue-based
Procedure, shortened: (§2)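 Rapid equilibrium dialysis. Compound at 1 μM in mouse plasma or brain homogenate, each diluted threefold with 100 mM sodium phosphate pH 7.4. Triplicate samples dialysed against the same buffer for 5 h at 37 °C with shaking. Both sides were matrix-matched, extracted with acetonitrile and run by LC-MS/MS. fu is buffer response over sample response; brain fu was corrected for tissue dilution.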

[5] = Ratio of fraction unbound in brain homogenate to plasma in mouse at 1 uM after 5 hrs by equilibrium dialysis; format: ADME, tissue-based; procedure, shortened: as §2
[6] = (§3) Drug uptake in B6C3F1 mouse brain at 5 mg/kg, ip after 1 hr; format: ADME, organism-based; set-up: dose 5 mg/kg, route intraperitoneal; conditions: B6C3F1, mouse, brain, read-out: Drug uptake
Procedure, shortened: (§4)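 Single i.p. dose of 5 mg/kg, sacrifice 1 h later. Perfused brain hemispheres were homogenized in 10 mM ammonium acetate pH 5.7 (50% w/v). EDTA plasma was taken. Brain homogenate or plasma was extracted with acetonitrile and analysed by LC-MS/MS (MRM) against matrix standard curves. Brain-to-plasma ratio was taken from total levels.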

[7] = (§5) Drug uptake in B6C3F1 mouse plasma at 5 mg/kg, ip after 1 hr; format: ADME, organism-based; set-up: dose 5 mg/kg, route intraperitoneal; conditions: B6C3F1, mouse, plasma; procedure, shortened: as §4
Brain [8] = test: as §3; format: ADME, organism-based; set-up: dose 5 mg/kg, route intraperitoneal; conditions: mouse, in vivo, 1 h, BLD = below limit of detection; procedure, shortened: as §4
Plasma = test: as §5; format: ADME, organism-based; set-up: dose 5 mg/kg, route intraperitoneal; conditions: mouse, in vivo, 1 h, BLD = below limit of detection; procedure, shortened: as §4

CC(C)c1ccc(-n2nc(C(=O)NC3CC3)c3csc(N)c3c2=O)cc1
pIC50 [1]: 5.40
inhibition (Homo sapiens [2]): 86%
Imax (Homo sapiens [3]): 82%

CCOC(=O)c1nn(-c2ccc(Cl)cc2)c(=O)c2c(N)sc(Cl)c12
pIC50 [1]: 5.70
inhibition (Homo sapiens [2]): 65%
Imax (Homo sapiens [3]): 88%

CCOC(=O)c1nn(-c2ccc(C(F)(F)F)cc2)c(=O)c2c(N)scc12
inhibition (Homo sapiens [2]): 27%
Imax (Homo sapiens [3]): 48%

CCOC(=O)c1nn(-c2ccc(O)cc2)c(=O)c2c(N)scc12
pIC50 [1]: 5.30
inhibition (Homo sapiens [2]): 69%
Imax (Homo sapiens [3]): 81%

Cc1nn(C2CCCCC2)c(=O)c2c(N)scc12
pIC50 [1]: 4.50
inhibition (Homo sapiens [2]): 86%
Imax (Homo sapiens [3]): 65%

Cc1nn(Cc2ccccc2)c(=O)c2c(N)scc12
BPR (Mus musculus): 0.6
pIC50 [1]: 5.80
Fu (Brain [4]): 5.1%
inhibition (Homo sapiens [2]): 73%
Imax (Homo sapiens [3]): 89%
Ratio [5]: 0.77
concentration at 1 h [6]: 48 ng/g
concentration at 1 h [7]: 78 ng/mL

CC(C)NC(=O)c1nn(-c2ccc(Cl)cc2)c(=O)c2c1CSC2=O
BPR (Mus musculus): 0.0035
pIC50 [1]: 5.00
inhibition (Homo sapiens [2]): 85%
Imax (Homo sapiens [3]): 96%
concentration at 1 h [6]: 16.3 ng/g
concentration at 1 h [7]: 4700 ng/mL

Nc1scc2c(C(=O)O)nn(-c3ccc(C(F)(F)F)cc3)c(=O)c12
pIC50 [1]: 4.70
inhibition (Homo sapiens [2]): 83%
Imax (Homo sapiens [3]): 88%

Cc1nn(-c2ccccn2)c(=O)c2c(N)scc12
BPR (Mus musculus): 0.116
pIC50 [1]: 5.70
inhibition (Homo sapiens [2]): 78%
Imax (Homo sapiens [3]): 85%
concentration at 1 h [6]: 7.5 ng/g
concentration at 1 h [7]: 61 ng/mL

CCOC(=O)c1nn(-c2ccc(Cl)cc2)c(=O)c2c(N)sc(Br)c12
pIC50 [1]: 5.40
inhibition (Homo sapiens [2]): 62%
Imax (Homo sapiens [3]): 92%

CCOC(=O)c1nn(-c2ccc(F)cc2)c(=O)c2c(N)scc12
pIC50 [1]: 6.00
inhibition (Homo sapiens [2]): 63%
Imax (Homo sapiens [3]): 77%

CC(C)NC(=O)c1nn(-c2ccc(F)cc2)c(=O)c2c(N)scc12
BPR (Mus musculus): 2.68
pIC50 [1]: 5.80
Fu (Brain [4]): 2.9%
inhibition (Homo sapiens [2]): 77%
Imax (Homo sapiens [3]): 89%
Ratio [5]: 1.3
concentration at 1 h [6]: 280 ng/g
concentration at 1 h [7]: 110 ng/mL

CCOC(=O)C1=NN(c2ccc(Cl)cc2)C(=O)C(C#N)C1C (stereo not given)
inhibition (Homo sapiens [2]): 21%
Imax (Homo sapiens [3]): 4.4%

CCOC(=O)c1nn(-c2cccc(Cl)c2)c(=O)c2c(N)scc12
pIC50 [1]: 5.49
inhibition (Homo sapiens [2]): 73%
Imax (Homo sapiens [3]): 82%

Nc1scc2c(C(=O)O)nn(-c3ccc(OC(F)(F)F)cc3)c(=O)c12
pIC50 [1]: 5.80
inhibition (Homo sapiens [2]): 71%
Imax (Homo sapiens [3]): 92%

CC(C)n1nc(-c2ccccc2)c2csc(N)c2c1=O
pIC50 [1]: 4.70
inhibition (Homo sapiens [2]): 92%
Imax (Homo sapiens [3]): 89%

Nc1scc2c(C(=O)NC3CC3)nn(-c3ccc(C(F)(F)F)cc3)c(=O)c12
pIC50 [1]: 5.20
inhibition (Homo sapiens [2]): 83%
Imax (Homo sapiens [3]): 64%

Cc1nn(C(C)C)c(=O)c2c(N)scc12
pIC50 [1]: 4.70
inhibition (Homo sapiens [2]): 17%
Imax (Homo sapiens [3]): 95%

Nc1scc2c(C(=O)O)nn(-c3ccccc3Cl)c(=O)c12
pIC50 [1]: 5.49
inhibition (Homo sapiens [2]): 64%
Imax (Homo sapiens [3]): 86%

CC(C)NC(=O)c1nn(-c2ccc(OC(F)(F)F)cc2)c(=O)c2c(N)scc12
pIC50 [1]: 4.80
inhibition (Homo sapiens [2]): 42%
Imax (Homo sapiens [3]): 67%

CCOC(=O)c1nn(-c2ccccc2Cl)c(=O)c2c(N)scc12
pIC50 [1]: 5.70
inhibition (Homo sapiens [2]): 71%
Imax (Homo sapiens [3]): 75%

Cc1nn(CC(F)(F)F)c(=O)c2c(N)scc12
pIC50 [1]: 5.00
inhibition (Homo sapiens [2]): 78%
Imax (Homo sapiens [3]): 81%

Nc1scc2c(C(=O)O)nn(-c3ccc(O)cc3)c(=O)c12
pIC50 [1]: 5.40
inhibition (Homo sapiens [2]): 70%
Imax (Homo sapiens [3]): 84%

O=C(O)c1nn(-c2ccc(F)cc2)c(=O)c2c1CSC2=O
pIC50 [1]: 5.60
inhibition (Homo sapiens [2]): 87%
Imax (Homo sapiens [3]): 92%

CC(C)NC(=O)c1nn(-c2cccc(Cl)c2)c(=O)c2c(N)scc12
pIC50 [1]: 5.49
inhibition (Homo sapiens [2]): 73%
Imax (Homo sapiens [3]): 82%

CCOC(=O)c1nn(-c2ccc(OC(F)(F)F)cc2)c(=O)c2c(N)scc12
inhibition (Homo sapiens [2]): 29%
Imax (Homo sapiens [3]): 41%

Cc1nn(-c2ccc(Cl)cc2)c(=O)c2c(N)scc12
pIC50 [1]: 5.70
inhibition (Homo sapiens [2]): 70%
Imax (Homo sapiens [3]): 85%

CCOC(=O)c1c(C(=O)c2ccccc2)csc1N
inhibition (Homo sapiens [2]): 6.5%
Imax (Homo sapiens [3]): 29%

Nc1scc2c(C(=O)O)nn(-c3ccc(F)cc3)c(=O)c12
pIC50 [1]: 5.70
inhibition (Homo sapiens [2]): 83%
Imax (Homo sapiens [3]): 84%

Nc1scc2c(-c3ccccc3)nn(CC(F)(F)F)c(=O)c12
pIC50 [1]: 5.20
inhibition (Homo sapiens [2]): 82%
Imax (Homo sapiens [3]): 103%

CCOC(=O)c1nn(-c2ccc(Cl)cc2)c(=O)c2c(NC)scc12
inhibition (Homo sapiens [2]): 51%
Imax (Homo sapiens [3]): 39%

CCOC(=O)c1nn(-c2ccc(Cl)cc2)c(=O)c2c1C(O)NC2=O (stereo not given)
inhibition (Homo sapiens [2]): 15%
Imax (Homo sapiens [3]): 57%

Nc1scc2c(C(=O)O)nn(-c3cccc(Cl)c3)c(=O)c12
pIC50 [1]: 5.80
inhibition (Homo sapiens [2]): 73%
Imax (Homo sapiens [3]): 92%

CC(C)NC(=O)c1nn(-c2ccc(O)cc2)c(=O)c2c(N)scc12
BPR (Mus musculus): 0.098
pIC50 [1]: 4.80
inhibition (Homo sapiens [2]): 84%
Imax (Homo sapiens [3]): 86%
concentration at 1 h [6]: 14.1 ng/g
concentration at 1 h [7]: 150 ng/mL

Nc1scc2c(C(=O)NC3CC3)nn(-c3ccccc3Cl)c(=O)c12
inhibition (Homo sapiens [2]): 44%
Imax (Homo sapiens [3]): 68%

CCOC(=O)c1nn(-c2ccc(C(C)C)cc2)c(=O)c2c(N)scc12
inhibition (Homo sapiens [2]): 17%
Imax (Homo sapiens [3]): 8%

Cc1nn(C)c(=O)c2c(N)scc12
pIC50 [1]: 5.60
inhibition (Homo sapiens [2]): 76%
Imax (Homo sapiens [3]): 82%
Drug uptake (Brain [8]): BLD
concentration at 1 h [7]: 10 ng/mL

Nc1scc2c(C(=O)NCC(F)(F)F)nn(-c3ccc(F)cc3)c(=O)c12
BPR (Mus musculus): 1.59
pIC50 [1]: 5.10
Fu (Brain [4]): 3.2%
inhibition (Homo sapiens [2]): 75%
Imax (Homo sapiens [3]): 83%
Ratio [5]: 2.31
concentration at 1 h [6]: 637 ng/g
concentration at 1 h [7]: 401 ng/mL

Cc1n[nH]c(=O)c2c(N)scc12
pIC50 [1]: 5.10
inhibition (Homo sapiens [2]): 81%
Imax (Homo sapiens [3]): 87%
Drug uptake (Brain [8]): BLD
Cp (Plasma): BLD

Cc1nn(-c2cccnc2)c(=O)c2c(N)scc12
pIC50 [1]: 5.40
inhibition (Homo sapiens [2]): 84%
Imax (Homo sapiens [3]): 74%
